The test system of test [1] is Liver microsome. Description: Effect on mitochondrial transmembrane potential in Wistar Han rat liver mitochondria energized with succinate assessed as ADP depolarization at 1.333 ug/mg of protein (reference value: 34.7 +/- 1.4 mV). Format: functional.
Test [2] has as its system Liver microsome. The experiment in a line: Effect on mitochondrial transmembrane potential in Wistar Han rat liver mitochondria energized with succinate assessed as time duration of lag phase at 0.333 ug/mg of protein (reference value: 82.8 +/- 23.5 sec). The test is classed as functional. In outline: (§1)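 Isolated male Wistar rat liver mitochondria (1.5 mg protein) in 125 mM sucrose, 65 mM KCl, 5 mM KH2PO4, 2.5 mM MgCl2, 5 mM HEPES pH 7.4, 30°C, with 3 μM TPP+. Compound added for 1 min, then 10 mM succinate plus 3 μM rotenone. State 3 started with ADP (83.3 nmol/mg protein). ΔΨ read with a TPP+-selective electrode and calculated by the Kamo equation without binding correction.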

For test [3], the system named is Liver microsome. The experiment in a line: Effect on mitochondrial transmembrane potential in Wistar Han rat liver mitochondria energized with succinate assessed as ADP depolarization at 0.067 ug/mg of protein (reference value: 34.7 +/- 1.4 mV). Format: functional.
Test [4] has as its system Liver microsome. The experiment in a line: Effect on mitochondrial transmembrane potential in Wistar Han rat liver mitochondria energized with succinate assessed as mitochondrial transmembrane electropotential at 0.06 ug/mg of protein (reference value: 204.2 +/- 5.6 mV). The test is classed as functional.
Test [5] concerns Liver microsome. The experiment in a line: Effect on mitochondrial transmembrane potential in Wistar Han rat liver mitochondria energized with succinate assessed as time duration of lag phase at 0.133 ug/mg of protein (reference value: 33.0 +/- 4.6 sec). The test is classed as functional. In a few lines:
as §1

In test [6] the test system is Liver microsome. Description: Effect on mitochondrial transmembrane potential in Wistar Han rat liver mitochondria energized with succinate assessed as time duration of lag phase at 0.333 ug/mg of protein (reference value: 33.0 +/- 4.6 sec). The test is classed as functional. In outline:
as §1

Test [7] has as its system Liver microsome. Description: Effect on mitochondrial transmembrane potential in Wistar Han rat liver mitochondria energized with succinate assessed as time duration of lag phase at 0.667 ug/mg of protein (reference value: 33.0 +/- 4.6 sec). The test is classed as functional. In outline:
as §1

Another test relates to MCF7. Description: Cytotoxicity against human MCF7 cells at 0.125 to 2 ug/ml after 1 to 5 days by sulforhodamine B assay. Format: functional, cell-based. In outline:
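Sulforhodamine B growth assay in high-glucose DMEM with 10% FBS. Cancer cells seeded at 1×10^4 cells/ml; compound (0.125–2 μg/ml) added 24 h after seeding and left for 1, 3 or 5 days. Cells fixed, total mass stained. Expressed as % of untreated cells at the same time point. Mean ± SEM, five independent experiments.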
(Sulforhodamine B stains cellular protein and so reports cell mass.)

Test [8] relates to Liver microsome. The experiment in a line: Effect on mitochondrial transmembrane potential in Wistar Han rat liver mitochondria energized with succinate assessed as mitochondrial transmembrane electropotential at 0.333 ug/mg of protein (reference value: 220.6 +/- 2.5 mV). The test is classed as functional.
Test [9] deals with Liver microsome. Description: Effect on mitochondrial transmembrane potential in Wistar Han rat liver mitochondria energized with succinate assessed as time duration of lag phase at 0.667 ug/mg of protein Rvb = 46.7 +/- 3.9 sec). Format: functional. In outline: as §1
Test [10] deals with Liver microsome. The experiment in a line: Reduction in ADP-induced mitochondrial transmembrane electropotential in Wistar Han rat liver mitochondria energized with succinate at >0.3 ug/mg of protein. The test is classed as functional.
Test [11] concerns Liver microsome. The experiment in a line: Effect on mitochondrial transmembrane potential in Wistar Han rat liver mitochondria energized with succinate assessed as ADP depolarization at 0.333 ug/mg of protein (reference value: 34.6 +/- 1.9 mV). Format: functional.
In test [12] the test system is Liver microsome. Description: Effect on mitochondrial transmembrane potential in Wistar Han rat liver mitochondria energized with succinate assessed as mitochondrial transmembrane electropotential at 0.667 ug/mg of protein (reference value: 220.6 +/- 2.5 mV). Format: functional. In outline: as §1
In test [13] the test system is Liver microsome. The experiment in a line: Effect on mitochondrial transmembrane potential in Wistar Han rat liver mitochondria energized with succinate assessed as mitochondrial transmembrane electropotential at 0.06 ug/mg of protein (reference value: 198.0 +/- 5.6 mV). Format: functional.
The test system of test [14] is Liver microsome. Description: Effect on mitochondrial transmembrane potential in Wistar Han rat liver mitochondria energized with succinate assessed as time duration of lag phase at 0.133 ug/mg of protein (reference value: 40.5 +/- 4.5 sec). Format: functional. In outline: as §1

This note sets out measurements from ChEMBL document CHEMBL3351723, “New derivatives of lupane triterpenoids disturb breast cancer mitochondria and induce cell death” (Bioorg Med Chem, 2014).

Molecules are shown by their SMILES. Active and inactive are the calls of the source. No cut-off for these calls is given here.

As for `C=C(C)[C@@H]1CC[C@]2(COC(=O)C[n+]3ccc(N(C)C)cc3)CC[C@]3(C)[C@H](CC[C@@H]4[C@@]5(C)CC[C@H](OC(=O)C[n+]6ccc(N(C)C)cc6)C(C)(C)[C@@H]5CC[C@]43C)[C@@H]12.[Cl-].[Cl-]`, the Activity amounted to 25.2 mV in the test on Liver microsome [1] and 28.4 mV in the test with Liver microsome [3]. For the same compound, the TIME in the test with Liver microsome [2] turned out to be 0.0217 h.
As for `C=C(C)[C@@H]1CC[C@]2(COC(=O)CC[n+]3ccc(N(C)C)cc3)CC[C@]3(C)[C@H](CC[C@@H]4[C@@]5(C)CC[C@H](OC(=O)CC[n+]6ccc(N(C)C)cc6)C(C)(C)[C@@H]5CC[C@]43C)[C@@H]12.[Cl-].[Cl-]`, in the test on Liver microsome [4], the Activity was found to be 206 mV. The TIME turned out to be 0.00867 h in the test on Liver microsome [5], 0.00894 h with Liver microsome [6] and 0.00894 h in the test on Liver microsome [7]. Further, the inhibition entry with MCF7 is “Active”.
Take `C=C(C)[C@@H]1CC[C@]2(COC(=O)C[N+](C)(C)C(C)C)CC[C@]3(C)[C@H](CC[C@@H]4[C@@]5(C)CC[C@H](OC(=O)C[N+](C)(C)C(C)C)C(C)(C)[C@@H]5CC[C@]43C)[C@@H]12.[Cl-].[Cl-]`: the Activity stood at 213 mV in the test on Liver microsome [8], 28.8 mV in the test on Liver microsome [11] and 211 mV with Liver microsome [12]. Also, the TIME with Liver microsome [9] worked out at 0.0146 h. Further, the inhibition entry with Liver microsome [10] was “Active”.
Regarding `C=C(C)[C@@H]1CC[C@]2(COC(=O)C(CC)[n+]3ccc(N(C)C)cc3)CC[C@]3(C)[C@H](CC[C@@H]4[C@@]5(C)CC[C@H](OC(=O)C(CC)[n+]6ccc(N(C)C)cc6)C(C)(C)[C@@H]5CC[C@]43C)[C@@H]12` (stereo not given in full), the Activity in the test with Liver microsome [13] stood at 198 mV. Further, in the test with Liver microsome [14], the TIME was found to be 0.0122 h.
